Source: ChEMBL document CHEMBL4028867, “Design, Synthesis, and Characterization of N-Oxide-Containing Heterocycles with in Vivo Sterilizing Antitubercular Activity” (J Med Chem, 2017)
pIC50: −log10 of the molar value. Values after ≈ are worked out from the molar mass of the structure shown. Active and inactive are the calls of the source. The calls are words filed in the database; no cut-off is given here.

Assays:
[1] = Chemical stability in PBS at pH 7.4 assessed as drug degradation after 10 hrs by HPLC-UV analysis; assay type: physicochemical; conditions: read-out: Drug degradation
[2] = tested on: Mycobacterium tuberculosis; assay: Antitubercular activity against Mycobacterium tuberculosis H37Rv ATCC 27294 under normal pH 6.8 condition; assay type: functional
Mus musculus [3] = assay: Hepatotoxicity in BALB/c mouse assessed as change in alanine aminotransferase level in plasma at 200 mg/kg, po qd administered via gavage after 10 days; assay type: toxicity, organism-based; conditions: in vivo, 240 h
[4] = tested on: Mycobacterium tuberculosis; assay: Antitubercular activity against dormant stage Mycobacterium tuberculosis H37Rv ATCC 27294 incubated for 10 days in anaerobic condition followed by incubation for 28 hrs in ambient gaseous condition measured after day 11 by two fold serial dilution assay; assay type: functional
[5] = Stability of the compound in PBS assessed as parent compound remaining at pH 7.4 after 24 hrs by HPLC-UV analysis; assay type: physicochemical; conditions: read-out: Stability
[6] = Chemical stability in PBS at pH 5.5 assessed as drug degradation after 10 hrs by HPLC-UV analysis; assay type: physicochemical; conditions: read-out: Drug degradation
Mus musculus [7] = assay: Nephrotoxicity in BALB/c mouse assessed as change in urea level in blood at 200 mg/kg, po qd administered via gavage after 10 days; assay type: toxicity, organism-based; conditions: in vivo, 240 h
[8] = Stability of the compound in PBS assessed as parent compound remaining at pH 5.5 after 24 hrs by HPLC-UV analysis; assay type: physicochemical; conditions: read-out: Stability
[9] = tested on: Mycobacterium tuberculosis; assay: Bactericidal activity against Mycobacterium tuberculosis H37Rv ATCC 27294 assessed as colony forming units at 41.24 uM after 48 hrs by time kill analysis; assay type: functional
Procedure, shortened: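 Time–kill: H37Rv ATCC 27294 exposed to drug at 41.24 μM, alongside INH 0.72 μM, RMP 0.01 μM and MOX 0.88 μM; log10 CFU/mL followed over days. Counts are the mean of three independent assays, ± SD.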

[10] = tested on: Mycobacterium tuberculosis; assay: Growth inhibition of Mycobacterium tuberculosis H37Rv exposed to plasma from BALB/c mouse treated with 300 mg/kg, po administered through microemulsion vehicle as single oral dose per gavage after 0.3 hrs by Resazurin microtiter assay; assay type: functional; conditions: read-out: GI
Procedure, shortened: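 The microemulsion was 10% cholesterol, 10% phosphatidylcholine/sodium oleate/polyoxyl 40 hydrogenated castor oil (3:6:8) and 80% phosphate buffer pH 7.4. Plasma taken at 0.3, 1, 2 or 4 h was tested by REMA for % Mtb growth inhibition, and plasma level was estimated against the in-vitro REMA MIC.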

Mus musculus [11] = assay: Hepatotoxicity in BALB/c mouse assessed as change in aspartate aminotransferase level in plasma at 200 mg/kg, po qd administered via gavage after 10 days; assay type: toxicity, organism-based; conditions: in vivo, 240 h
[12] = tested on: Mycobacterium tuberculosis; assay: Antitubercular activity against replicating stage Mycobacterium tuberculosis H37Rv ATCC 27294 after 7 days by Resazurin microtiter assay; assay type: functional; conditions: H37Rv ATCC 27294, 168 h
[13] = tested on: Mycobacterium tuberculosis; assay: Up-regulation of heat shock protein genes in Mycobacterium tuberculosis H37Rv at 2 times MIC after 4 hrs by microarray analysis; assay type: functional
Cytochrome P450 2B6 = target: T1, Cytochrome P450 2B6 (Homo sapiens, UniProt P20813); assay: Inhibition of CYP2B6 in human liver microsomes in presence of NADPH by LC-MS/MS analysis; assay type: ADME
T1 sequence (P20813 whole entry): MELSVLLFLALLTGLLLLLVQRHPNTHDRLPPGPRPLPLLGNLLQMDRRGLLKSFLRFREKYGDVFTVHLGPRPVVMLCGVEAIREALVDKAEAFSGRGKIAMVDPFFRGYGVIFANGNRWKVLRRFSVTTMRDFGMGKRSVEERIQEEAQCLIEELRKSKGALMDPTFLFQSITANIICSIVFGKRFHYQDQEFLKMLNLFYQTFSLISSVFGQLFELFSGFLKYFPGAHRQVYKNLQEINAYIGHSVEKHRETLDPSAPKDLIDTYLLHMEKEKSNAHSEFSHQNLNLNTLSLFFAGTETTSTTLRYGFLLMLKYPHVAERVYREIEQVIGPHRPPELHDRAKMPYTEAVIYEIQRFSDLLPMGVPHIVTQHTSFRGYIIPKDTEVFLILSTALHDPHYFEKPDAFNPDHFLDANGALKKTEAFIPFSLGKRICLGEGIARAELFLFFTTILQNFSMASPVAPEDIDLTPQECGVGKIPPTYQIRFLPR

[14] = tested on: Mycobacterium tuberculosis; assay: Downregulation of hspR gene in Mycobacterium tuberculosis H37Rv at 2 times MIC90 after 4 hrs by microarray analysis; assay type: functional
[15] = Apparent permeability from basolateral to apical side in human Caco2 cells by LC-MS/MS analysis; assay type: ADME, cell-based; conditions: caco-2
Procedure, shortened: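 Caco-2 monolayer permeability measured in both directions (apical-to-basolateral and basolateral-to-apical); result given as apparent permeability coefficient Papp in cm/s.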

[16] = Induction of nitric oxide release by Griess assay
Procedure, shortened: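 Griess assay: chemical detection of nitrite ions in solution as indicator of nitric oxide release.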

[17] = tested on: Mycobacterium tuberculosis; assay: Antitubercular activity against Mycobacterium tuberculosis H37Rv ATCC 27294 infected in mouse J774A.1 cells at 1.46 to 23.86 ug/ml after 3 days relative to control; assay type: functional
Mus musculus [18] = assay: Nephrotoxicity in BALB/c mouse assessed as change in kidney morphology at 200 mg/kg, po qd administered via gavage after 10 days by hematoxylin and eosin staining based analysis; assay type: toxicity, organism-based; conditions: in vivo, 240 h
Procedure, shortened: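 BALB/c mice dosed orally by gavage once daily at 200 mg/kg; liver and kidney sections stained with H&E and examined for tissue morphology.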

[19] = tested on: Mycobacterium tuberculosis; assay: Up-regulation of […] gene EF-Tu in Mycobacterium tuberculosis H37Rv at 2 times MIC90 after 4 hrs by microarray analysis; assay type: functional
Mus musculus [20] = assay: Toxicity in BALB/c mouse assessed as change in kidney weight at 200 mg/kg, po qd administered via gavage after 10 days; assay type: organism-based; conditions: in vivo, 240 h
Procedure, shortened: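 Mice given one daily oral gavage dose of 200 mg/kg body weight for 10 days with daily behavioural monitoring (hippocratic screening); heart, lung, spleen, kidney and liver weights compared with controls by ANOVA and Dunnett's test, p < 0.05.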

O=C(N/N=C/c1ccc2no[n+]([O-])c2c1)c1ccncc1
degraded at 10 h [1]: 20%
MIC90 [2]: 5.47 µM (≈ 1.55 µg/mL)
Activity (Mus musculus [3]): Non-Toxic
MIC90 [4]: 6.62 µM (≈ 1.88 µg/mL)
remaining at 24 h [5]: 75%
degraded at 10 h [6]: 20%
Activity (Mus musculus [7]): Toxic
remaining at 24 h [8]: 67%
Activity [9]: 6.7 log10CFU/ml
inhibition in vivo at 300 mg/kg [10]: 65.7%
Activity (Mus musculus [11]): Non-Toxic
MIC90 [12]: 1.1 to 5.84 µM (≈ 0.312 to 1.65 µg/mL)
Activity [13]: inactive
pIC50 (Cytochrome P450 2B6): < 4.70
Activity [14]: Active
Papp [15]: 3.9 ×10⁻⁶ cm/s
Activity [16]: inactive
inhibition (INH) [17]: 90%
Activity (Mus musculus [18]): Non-Toxic
Activity [19]: Active
Activity (Mus musculus [20]): Non-Toxic
